Article PMC3288198 (ACS Chemical Biology, 2011)
Where two headings read alike, the source gives them in different places.

Key:
Type in all cases: biochemical
[1] = biological target: T1, HDAC7 (Homo sapiens, UniProt Q8WUI4); experiment: HDAC deacetylase homogenous fluorescence assay, HDAC7
T1 sequence (Q8WUI4 1-952): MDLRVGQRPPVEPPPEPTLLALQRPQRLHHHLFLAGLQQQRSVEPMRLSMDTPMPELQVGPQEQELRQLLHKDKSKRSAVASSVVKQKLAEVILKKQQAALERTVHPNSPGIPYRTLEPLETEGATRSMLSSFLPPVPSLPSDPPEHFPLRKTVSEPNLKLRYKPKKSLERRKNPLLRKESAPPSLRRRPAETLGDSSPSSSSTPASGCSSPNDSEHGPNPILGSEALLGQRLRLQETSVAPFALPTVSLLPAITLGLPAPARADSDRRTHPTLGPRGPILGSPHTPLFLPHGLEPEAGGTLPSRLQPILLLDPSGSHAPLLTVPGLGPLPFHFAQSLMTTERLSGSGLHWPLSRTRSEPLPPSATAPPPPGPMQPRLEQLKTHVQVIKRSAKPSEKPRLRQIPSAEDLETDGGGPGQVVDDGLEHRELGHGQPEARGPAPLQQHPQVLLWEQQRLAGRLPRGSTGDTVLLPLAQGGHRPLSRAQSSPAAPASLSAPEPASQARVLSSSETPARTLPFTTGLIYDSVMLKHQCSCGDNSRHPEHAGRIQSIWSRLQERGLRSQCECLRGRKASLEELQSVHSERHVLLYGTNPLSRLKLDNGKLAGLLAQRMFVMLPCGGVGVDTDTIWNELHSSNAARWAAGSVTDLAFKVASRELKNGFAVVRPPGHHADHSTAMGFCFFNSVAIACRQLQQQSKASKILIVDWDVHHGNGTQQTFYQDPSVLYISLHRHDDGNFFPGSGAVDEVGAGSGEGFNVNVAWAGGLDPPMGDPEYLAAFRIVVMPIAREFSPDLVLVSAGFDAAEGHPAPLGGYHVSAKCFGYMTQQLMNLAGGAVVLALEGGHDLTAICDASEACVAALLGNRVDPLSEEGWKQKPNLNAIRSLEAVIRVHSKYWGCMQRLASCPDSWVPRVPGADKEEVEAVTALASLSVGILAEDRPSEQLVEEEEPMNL

[2] = biological target: T2, HDAC6 (Homo sapiens, UniProt Q9UBN7); experiment: HDAC deacetylase homogenous fluorescence assay, HDAC6
T2 sequence (Q9UBN7 1-1215): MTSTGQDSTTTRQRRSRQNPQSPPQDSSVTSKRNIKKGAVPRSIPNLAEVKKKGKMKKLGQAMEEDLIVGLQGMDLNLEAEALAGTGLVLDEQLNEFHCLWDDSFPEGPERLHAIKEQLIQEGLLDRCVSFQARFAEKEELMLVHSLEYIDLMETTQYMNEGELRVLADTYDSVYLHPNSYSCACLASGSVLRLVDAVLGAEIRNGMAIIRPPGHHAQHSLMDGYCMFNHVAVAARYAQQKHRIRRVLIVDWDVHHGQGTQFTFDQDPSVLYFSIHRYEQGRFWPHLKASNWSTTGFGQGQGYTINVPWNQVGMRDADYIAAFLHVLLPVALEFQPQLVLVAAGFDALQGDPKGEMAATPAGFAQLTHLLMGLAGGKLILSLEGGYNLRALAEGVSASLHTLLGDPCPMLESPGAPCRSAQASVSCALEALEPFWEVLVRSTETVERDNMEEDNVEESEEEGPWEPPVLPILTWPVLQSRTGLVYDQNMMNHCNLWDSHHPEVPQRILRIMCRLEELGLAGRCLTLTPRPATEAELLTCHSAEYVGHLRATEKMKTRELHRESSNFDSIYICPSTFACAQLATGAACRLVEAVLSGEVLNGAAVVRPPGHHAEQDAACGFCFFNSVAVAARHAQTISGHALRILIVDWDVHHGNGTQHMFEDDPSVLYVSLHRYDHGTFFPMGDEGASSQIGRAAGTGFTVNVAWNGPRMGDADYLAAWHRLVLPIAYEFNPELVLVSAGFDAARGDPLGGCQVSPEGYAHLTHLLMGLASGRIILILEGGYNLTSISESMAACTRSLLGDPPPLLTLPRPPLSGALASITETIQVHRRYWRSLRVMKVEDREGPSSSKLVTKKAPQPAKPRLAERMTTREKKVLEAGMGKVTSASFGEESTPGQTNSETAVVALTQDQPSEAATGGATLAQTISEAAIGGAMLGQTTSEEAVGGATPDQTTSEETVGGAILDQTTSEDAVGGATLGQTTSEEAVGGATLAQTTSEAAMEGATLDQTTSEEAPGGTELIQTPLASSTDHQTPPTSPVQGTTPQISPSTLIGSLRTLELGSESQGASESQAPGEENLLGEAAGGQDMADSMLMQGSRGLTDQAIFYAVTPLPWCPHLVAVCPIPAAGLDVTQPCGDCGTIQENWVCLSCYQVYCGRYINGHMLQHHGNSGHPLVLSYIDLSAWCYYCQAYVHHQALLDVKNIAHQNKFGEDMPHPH
Outline: (§1)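 Baculovirus-expressed recombinant human enzyme (HDAC3 as HDAC3/N-CoR2 complex) incubated with serially diluted test compound over a 12-point titration. Substrate: acetylated AMC-K(Ac)GL. Deacetylated product cleaved by lysine peptidase to free MCA, read at ex 355/em 460 nm. Data normalised to control plate by plate. IC50 and SD from non-linear regression; Ki via Cheng-Prusoff, Ki = IC50/(1+[S]/Km).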

[3] = biological target: HDAC2 (Homo sapiens, UniProt Q92769); experiment: HDAC deacetylase homogenous fluorescence assay, HDAC2; conditions: for Ki: read-out: HDAC2 Ki, converted from IC50 using Cheng-Prusoff equation
Outline: as §1

[4] = biological target: T3, HDAC10 (Homo sapiens, UniProt Q969S8); experiment: HDAC deacetylase homogenous fluorescence assay, HDAC10
T3 sequence (Q969S8 1-669): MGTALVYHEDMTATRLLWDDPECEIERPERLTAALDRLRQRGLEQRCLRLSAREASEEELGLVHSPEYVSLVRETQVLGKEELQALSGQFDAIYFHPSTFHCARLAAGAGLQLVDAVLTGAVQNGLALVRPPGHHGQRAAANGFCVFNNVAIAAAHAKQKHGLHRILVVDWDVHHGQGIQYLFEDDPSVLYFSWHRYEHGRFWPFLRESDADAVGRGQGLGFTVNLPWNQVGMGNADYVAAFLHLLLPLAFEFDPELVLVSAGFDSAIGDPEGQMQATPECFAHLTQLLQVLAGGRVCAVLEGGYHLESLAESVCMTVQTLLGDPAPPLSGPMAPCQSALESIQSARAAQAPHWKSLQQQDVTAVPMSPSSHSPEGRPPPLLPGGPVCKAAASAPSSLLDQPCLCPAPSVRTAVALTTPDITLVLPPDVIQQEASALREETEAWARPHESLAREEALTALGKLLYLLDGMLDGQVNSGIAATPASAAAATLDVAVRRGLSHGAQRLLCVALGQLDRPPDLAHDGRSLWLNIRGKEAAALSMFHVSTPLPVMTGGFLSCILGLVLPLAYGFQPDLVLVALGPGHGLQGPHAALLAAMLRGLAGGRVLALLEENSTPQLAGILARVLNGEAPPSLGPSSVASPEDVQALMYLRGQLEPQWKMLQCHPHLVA
Outline: as §1

[5] = read-out: HDAC7 IC50, 12 point titration, trifluoroacetylated substrate
[6] = read-out: HDAC7 Ki, converted from IC50 using Cheng-Prusoff equation
[7] = read-out: HDAC6 IC50, 12 point titration, acetylated substrate
[8] = read-out: HDAC6 Ki, converted from IC50 using Cheng-Prusoff equation
[9] = read-out: HDAC2 IC50, 12 point titration, acetylated substrate
[10] = read-out: HDAC10 IC50, 12 point titration, acetylated substrate

HDAC2, sequence (Q92769 whole entry): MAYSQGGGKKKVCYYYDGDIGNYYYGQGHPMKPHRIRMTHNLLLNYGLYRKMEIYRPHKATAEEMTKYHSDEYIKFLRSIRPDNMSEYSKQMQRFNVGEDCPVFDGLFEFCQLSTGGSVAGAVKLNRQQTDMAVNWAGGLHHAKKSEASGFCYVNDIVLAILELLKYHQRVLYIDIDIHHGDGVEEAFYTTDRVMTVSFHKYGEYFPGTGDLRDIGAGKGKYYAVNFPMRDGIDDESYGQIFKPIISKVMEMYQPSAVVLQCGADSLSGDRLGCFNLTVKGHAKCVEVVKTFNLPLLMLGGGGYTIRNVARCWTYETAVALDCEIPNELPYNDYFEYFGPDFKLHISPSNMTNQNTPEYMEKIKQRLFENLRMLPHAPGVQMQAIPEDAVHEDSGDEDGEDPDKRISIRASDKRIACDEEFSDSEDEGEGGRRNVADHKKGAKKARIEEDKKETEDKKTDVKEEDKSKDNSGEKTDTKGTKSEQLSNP

Row | SMILES | IC50 [1, 5] [µM] | Ki [1, 6] [µM] | IC50 [2, 7] [µM] | Ki [2, 8] [µM] | IC50 [3, 9] [µM] | IC50 [4, 10] [µM] | Ki ([4]; read-out: HDAC10 Ki, converted from IC50 using Cheng-Prusoff equation) [µM] | IC50 [1] [µM] | Ki [1] [µM] | IC50 [2] [µM] | Ki [2] [µM] | IC50 [3] [µM] | Ki [3] [µM] | IC50 [4] [µM] | Ki [4] [µM]
1 | OC[C@H]1O[C@H]([S-])[C@H](O)[C@@H](O)[C@@H]1O.[Au+] [Aurothioglucose, 1-thio-D-glucopyronaose gold salt] | 22.4 ± 4.4 | 6.35 | 14.4 ± 5.8 | 3.49 | > 180 | 4.9 ± 1.5 | 2.16 |  |  |  |  |  |  |  | 
2 | O=c1c2ccccc2[se]n1-c1ccccc1 [Ebselen, 2-phenyl-1,2-benzisoselenazol-3(2H)-one] |  |  |  |  |  |  |  | 10.9 ± 2.2 | 3.09 | 12.8 ± 2.6 | 3.1 | 1.4 ± 0.3 | 0.08 | 0.95 ± 0.4 | 0.42
3 | NC(N)=Nc1ccc2[nH]c3c(c2c1)C[C@@]1(O)[C@H]2Cc4ccc(O)c5c4[C@@]1(CCN2CC1CC1)[C@H]3O5 [GNTI, guanidinyl-naltrindole di-trifluoroacetate] | 18.9 ± 1 | 5.36 | > 180 |  | 26.2 ± 7.6 | > 180 |  |  |  |  |  |  | 1.48 |  | 
4 | O=C1C(SCCO)=C(SCCO)C(=O)c2ccccc21 [NSC-95397, 2,3-bis[(2-Hydroxyethyl)thio]-1,4-naphthoquinone] |  |  |  |  |  |  |  | 13.1 ± 4.3 | 3.72 | 12.7 ± 2.5 | 3.07 | > 100 |  | 14.5 ± 1.5 | 6.4
5 | COc1ccc2c(c1)CC[C@@H]1[C@@H]2CC[C@]2(C)[C@@H](NCCCCCCN3C(=O)C=CC3=O)CC[C@@H]12 [U-73122, 1-[6-[[(17beta)-3-methoxyestra-1,3,5([10])-trien-17-yl]amion]hexyl]-1H-pyrrole-2,5-dione] | > 180 |  | 45.2 ± 12.6 | 11 | > 100 | > 100 |  |  |  |  |  |  |  |  | 
